Measured values: article PMC6609548 (British Journal of Pharmacology, 2019)

Key:
ρ1 GABAC receptors = ρ1 GABAC receptors (Homo sapiens, UniProt P24046); assay: Whole-cell patch-clamp on CHO cells expressing homomeric ρ1 GABAC receptors; assay type: cell-based; conditions: visible and UV light
α2 glycine receptors = molecular target: T1, α2 glycine receptors (Homo sapiens, UniProt P23416); assay: Whole-cell patch-clamp on CHO cells expressing α2 glycine receptors; assay type: cell-based; conditions: 50 μM, glycine 30 μM, Vh −30 mV, n = 10
T1 sequence (P23416 28-452): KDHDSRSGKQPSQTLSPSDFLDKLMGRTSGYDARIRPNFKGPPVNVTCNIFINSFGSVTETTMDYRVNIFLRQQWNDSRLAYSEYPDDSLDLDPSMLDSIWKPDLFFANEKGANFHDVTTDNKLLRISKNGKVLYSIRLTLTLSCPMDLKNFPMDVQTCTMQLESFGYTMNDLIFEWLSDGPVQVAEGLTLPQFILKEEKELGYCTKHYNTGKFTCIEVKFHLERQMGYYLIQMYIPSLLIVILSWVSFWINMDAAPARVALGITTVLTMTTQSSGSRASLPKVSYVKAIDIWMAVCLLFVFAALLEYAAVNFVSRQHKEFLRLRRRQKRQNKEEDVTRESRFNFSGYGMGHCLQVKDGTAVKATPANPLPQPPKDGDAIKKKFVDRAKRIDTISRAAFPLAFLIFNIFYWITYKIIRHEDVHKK
Outline: (§1)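 CHO-K1 cells were transfected (Lipofectamine) with receptor subunit cDNA plus GFP; fluorescent cells were recorded whole-cell 24–72 hr later at 20–25°C. External HEPES-buffered saline at pH 7.4; KCl-based pipette solution at pH 7.3. Agonist and test compound were co-applied by a fast three-tube system at Vh −30/+30 mV or on a −60 to +60 mV ramp. UV came from a 365 nm LED (0.6 mW·mm−2). Cells with input resistance <150 MOhm or >30% run-down were excluded.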

ρ2 mutant S2′G receptors = ρ2 mutant S2′G receptors (Homo sapiens, UniProt P28476, S295G); assay: Whole-cell patch-clamp on CHO cells expressing mutant ρ2 S2′G receptors; assay type: cell-based
ρ2 mutant S2′G receptors, sequence (P28476 21-465 S295G): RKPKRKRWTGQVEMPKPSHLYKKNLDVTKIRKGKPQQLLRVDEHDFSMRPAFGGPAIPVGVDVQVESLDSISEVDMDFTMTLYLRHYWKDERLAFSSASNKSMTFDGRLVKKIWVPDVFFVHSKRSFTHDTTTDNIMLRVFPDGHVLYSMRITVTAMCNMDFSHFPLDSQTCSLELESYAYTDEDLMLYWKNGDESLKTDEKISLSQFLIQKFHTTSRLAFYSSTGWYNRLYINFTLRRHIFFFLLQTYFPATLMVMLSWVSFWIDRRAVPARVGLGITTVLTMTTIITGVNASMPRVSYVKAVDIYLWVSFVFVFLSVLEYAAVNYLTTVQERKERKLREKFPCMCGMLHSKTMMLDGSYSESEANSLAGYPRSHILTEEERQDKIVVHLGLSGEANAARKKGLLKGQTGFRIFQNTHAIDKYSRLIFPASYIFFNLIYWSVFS
Outline: as §1

[1] = system: GABAergic eIPSCs in dentate gyrus granule cells; assay: Evoked GABAergic postsynaptic currents; assay type: cell-based, mice; conditions: for suppression of eIPSCs amplitude to: n = 5
Outline: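 Hippocampal slices (coronal) from 3–4-week-old ICR outbred mice of both sexes, recovered ≥1 hr at room temperature and superfused with oxygenated aCSF at 32–34°C. Whole-cell recordings from dentate granule cells at Vh 0 mV. eIPSCs were evoked every 10 s from a theta-glass electrode placed 100–200 μm away. Protocol: 20–30 control events, then test compound in aCSF for 5–10 min, perfusate illuminated at 365 nm then 455 nm for 3–5 min each.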

GABA ρ1 P2′S receptors = GABA ρ1 P2′S receptors (Homo sapiens, UniProt P24046, P315S); assay: Whole-cell patch-clamp on CHO cells expressing mutant ρ1 P2′S receptors; assay type: cell-based; conditions: 100 μM Azo-NZ1, 10 μM GABA, visible light
GABA ρ1 P2′S receptors, sequence (P24046 22-479 P315S): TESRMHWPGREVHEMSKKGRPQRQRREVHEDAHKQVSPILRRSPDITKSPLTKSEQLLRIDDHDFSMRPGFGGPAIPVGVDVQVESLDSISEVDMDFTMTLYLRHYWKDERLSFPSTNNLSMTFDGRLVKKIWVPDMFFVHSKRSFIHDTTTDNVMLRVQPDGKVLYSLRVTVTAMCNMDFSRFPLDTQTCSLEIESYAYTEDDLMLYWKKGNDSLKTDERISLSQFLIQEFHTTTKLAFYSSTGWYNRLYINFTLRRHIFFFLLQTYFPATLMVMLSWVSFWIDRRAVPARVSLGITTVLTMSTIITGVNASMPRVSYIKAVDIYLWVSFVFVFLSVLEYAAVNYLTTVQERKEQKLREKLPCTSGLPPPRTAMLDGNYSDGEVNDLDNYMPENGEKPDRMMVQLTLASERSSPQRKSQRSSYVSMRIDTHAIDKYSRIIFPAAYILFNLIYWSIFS

α1/β2/γ2 GABAA receptors = α1/β2/γ2 GABAA receptors (Homo sapiens, UniProt P14867+P18507+P47870); assay: Whole-cell patch-clamp on CHO cells expressing heteromeric GABAA receptors; assay type: cell-based; conditions: for decrease of currents induced by GABA (ramp protocol): 50 μM Azo-NZ1, 5 μM GABA, n = 5; for decrease of currents induced by GABA (ramp protocol) / decrease of amplitude of GABA-induced currents: visible light; for decrease of amplitude of GABA-induced currents: 70 μM Azo-NZ1, 5 μM GABA
α1/β2/γ2 GABAA receptors, sequence (P14867 28-456): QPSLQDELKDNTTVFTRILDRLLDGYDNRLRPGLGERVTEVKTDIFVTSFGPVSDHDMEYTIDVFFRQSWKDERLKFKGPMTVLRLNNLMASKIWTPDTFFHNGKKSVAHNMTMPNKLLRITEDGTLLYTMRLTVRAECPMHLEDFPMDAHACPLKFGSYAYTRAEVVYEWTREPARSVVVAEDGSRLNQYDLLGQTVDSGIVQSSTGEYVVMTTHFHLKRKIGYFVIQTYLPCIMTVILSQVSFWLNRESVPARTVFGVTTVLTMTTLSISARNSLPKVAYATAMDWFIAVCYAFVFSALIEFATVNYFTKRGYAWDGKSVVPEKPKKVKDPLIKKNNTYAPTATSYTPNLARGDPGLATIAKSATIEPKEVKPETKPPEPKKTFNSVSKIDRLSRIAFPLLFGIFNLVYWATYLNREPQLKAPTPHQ
α1/β2/γ2 GABAA receptors, sequence (P47870 25-512 limits assumed): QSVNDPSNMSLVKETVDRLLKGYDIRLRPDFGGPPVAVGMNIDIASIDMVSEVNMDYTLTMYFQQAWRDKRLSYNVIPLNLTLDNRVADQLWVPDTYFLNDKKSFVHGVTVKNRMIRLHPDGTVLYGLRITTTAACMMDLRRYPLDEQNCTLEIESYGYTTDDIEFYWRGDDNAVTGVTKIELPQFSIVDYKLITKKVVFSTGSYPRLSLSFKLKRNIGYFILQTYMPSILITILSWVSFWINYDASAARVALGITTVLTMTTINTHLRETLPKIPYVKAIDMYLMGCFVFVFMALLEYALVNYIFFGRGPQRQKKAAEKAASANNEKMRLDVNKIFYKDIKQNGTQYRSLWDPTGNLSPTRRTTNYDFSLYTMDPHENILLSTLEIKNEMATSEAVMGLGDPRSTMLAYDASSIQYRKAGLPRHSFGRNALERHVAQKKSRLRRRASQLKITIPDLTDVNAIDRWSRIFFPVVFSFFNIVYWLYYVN
α1/β2/γ2 GABAA receptors, sequence (P18507 40-467 isoform P18507-1 limits assumed): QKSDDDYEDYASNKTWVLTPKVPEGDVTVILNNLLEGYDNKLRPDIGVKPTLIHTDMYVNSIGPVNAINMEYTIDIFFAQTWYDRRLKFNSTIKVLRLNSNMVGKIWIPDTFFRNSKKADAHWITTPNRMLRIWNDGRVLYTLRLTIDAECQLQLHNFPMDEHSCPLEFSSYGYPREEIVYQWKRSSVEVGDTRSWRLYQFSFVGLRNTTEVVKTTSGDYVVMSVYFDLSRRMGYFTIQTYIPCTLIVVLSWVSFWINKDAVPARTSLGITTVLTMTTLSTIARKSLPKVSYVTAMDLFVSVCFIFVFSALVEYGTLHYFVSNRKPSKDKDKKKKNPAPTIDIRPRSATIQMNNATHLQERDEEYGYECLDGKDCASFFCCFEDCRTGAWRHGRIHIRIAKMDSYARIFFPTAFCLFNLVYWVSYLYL

α1 glycine receptors = molecular target: T2, α1 glycine receptors (Homo sapiens, UniProt P23415); assay: Whole-cell patch-clamp on CHO cells expressing α1 glycine receptors; assay type: cell-based; conditions: 50 μM, glycine 30 μM, Vh −30 mV
T2 sequence (P23415 29-457): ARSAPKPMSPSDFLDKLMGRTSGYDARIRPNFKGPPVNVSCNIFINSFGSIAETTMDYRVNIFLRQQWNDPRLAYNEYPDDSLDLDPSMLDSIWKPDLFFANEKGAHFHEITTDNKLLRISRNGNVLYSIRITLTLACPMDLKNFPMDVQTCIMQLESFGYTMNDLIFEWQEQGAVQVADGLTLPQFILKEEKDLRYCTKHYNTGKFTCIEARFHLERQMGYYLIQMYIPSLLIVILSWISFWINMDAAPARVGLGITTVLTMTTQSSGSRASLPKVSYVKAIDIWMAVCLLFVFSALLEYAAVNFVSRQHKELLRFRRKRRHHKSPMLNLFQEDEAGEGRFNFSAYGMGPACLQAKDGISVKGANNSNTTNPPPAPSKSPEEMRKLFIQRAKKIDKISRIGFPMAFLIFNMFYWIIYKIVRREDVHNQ
Outline: as §1

5‐HT3A receptors = molecular target: T3, 5‐HT3A receptors (Homo sapiens, UniProt P46098); assay: Whole-cell patch-clamp on CHO cells expressing homomeric 5HT3A receptors; assay type: cell-based; conditions: trans or cis‐configuration
T3 sequence (P46098 24-478): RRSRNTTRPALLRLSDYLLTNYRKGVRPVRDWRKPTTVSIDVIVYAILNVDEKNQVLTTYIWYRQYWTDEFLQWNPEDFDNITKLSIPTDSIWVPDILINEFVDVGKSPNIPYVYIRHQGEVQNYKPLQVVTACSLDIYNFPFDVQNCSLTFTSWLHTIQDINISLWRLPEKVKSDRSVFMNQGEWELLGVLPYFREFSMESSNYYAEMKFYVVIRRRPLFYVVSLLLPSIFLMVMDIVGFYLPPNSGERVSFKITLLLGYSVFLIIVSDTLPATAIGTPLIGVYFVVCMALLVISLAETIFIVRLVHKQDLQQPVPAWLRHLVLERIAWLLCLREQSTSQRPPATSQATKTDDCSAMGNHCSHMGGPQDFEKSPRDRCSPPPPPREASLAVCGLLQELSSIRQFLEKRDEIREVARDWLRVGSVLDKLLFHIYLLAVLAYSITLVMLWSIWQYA
Outline: as §1

ρ2 GABAC receptors = ρ2 GABAC receptors (Homo sapiens, UniProt P28476); assay: Whole-cell patch-clamp on CHO cells expressing homomeric ρ2 GABAC receptors; assay type: cell-based
ρ2 GABAC receptors, sequence (P28476 21-465): as the sequence (P28476 21-465 S295G) above, with G275S counted along it
Outline: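 ρ2 receptors were expressed in CHO-K1 cells by cDNA transfection with GFP; whole-cell recordings were made 24–72 hr later at 20–25°C using fast solution exchange. […] Test compound inhibition of GABA-evoked currents was measured at Vh −30 and +30 mV and normalised to the current just before compound application; mean ± SEM.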

ρ1 GABAC receptors, sequence (P24046 22-479): as the sequence (P24046 22-479 P315S) above, with S294P counted along it

Compound: O=C1CN=C(c2ccccc2)c2cc(/N=N/c3ccc(S(=O)(=O)O)cc3)ccc2N1 [Azo‐NZ1, (E)‐4‐((2‐oxo‐5‐phenyl‐2,3‐dihydro‐1H‐benzo[e][1,4]diazepin‐7‐yl)diazenyl)benzenesulfonic acid]
- effect on receptor activity (ρ1 GABAC receptors): did not alter the activity
- current amplitude under UV illumination (α2 glycine receptors; UV illumination): 95 ± 7%
- current amplitude decreased to (α2 glycine receptors; visible light): 23 ± 3%
- UV effect (ρ2 mutant S2′G receptors; UV illumination in presence of Azo-NZ1): virtually absent
- decrease of current amplitude (ρ2 mutant S2′G receptors; upon application of Azo-NZ1, n = 5): 14 ± 2%
- suppression of eIPSCs amplitude to ([1]; 100 μM Azo-NZ1, blue light, Vh 0 mV): 58.6 ± 3.3%
- suppression of eIPSCs amplitude to ([1]; 200 μM Azo-NZ1, blue light, Vh 0 mV): 25.2 ± 6.0%
- amplitude of eIPSCs ([1]; single neuron, 100 μM Azo-NZ1, Vh 0 mV, control aCSF 156.9 ± 4.5 pA): 100.6 ± 3.2 pA
- effect on GABA-induced currents (GABA ρ1 P2′S receptors): inhibited currents
- IC50 (α1/β2/γ2 GABAA receptors): 67 ± 5 µM
- decrease of currents induced by GABA (ramp protocol) (α1/β2/γ2 GABAA receptors; +60 mV): 76 ± 5%
- decrease of currents induced by GABA (ramp protocol) (α1/β2/γ2 GABAA receptors; −60 mV): 40 ± 4%
- effect at saturating GABA compared with 5 μM GABA (α1/β2/γ2 GABAA receptors; 50 μM Azo-NZ1 co-applied with 300 μM GABA, Vhold −30 mV): even stronger inhibitory effect
- decrease of amplitude of GABA-induced currents (α1/β2/γ2 GABAA receptors; +30 mV): 78%
- decrease of amplitude of GABA-induced currents (α1/β2/γ2 GABAA receptors; −30 mV): 51%
- effect on GABA-induced currents (α1/β2/γ2 GABAA receptors; Azo-NZ1 0.5–1 μM, 5 μM GABA): did not produce effect
- current amplitude reduced to (α1 glycine receptors; UV illumination): 73 ± 2%
- current amplitude reduced to (α1 glycine receptors; visible light (trans), n = 4): 86 ± 3%
- interaction with 5‐HT3A receptors (5‐HT3A receptors): did not interact in a specific manner
- IC50 (ρ2 GABAC receptors): 128 ± 25 µM

Compound: CN1C(=O)CN=C(c2ccccc2)c2cc(Cl)ccc21 [Diazepam, diazepam, reference compound]
- effect on GABA-induced current amplitude (α1/β2/γ2 GABAA receptors; diazepam 10 μM co-applied with non-saturating GABA (5 μM), Vh −30 mV): increase in the current amplitude

Compound: CN1CCc2cc3c(cc2[C@H]1[C@@H]1OC(=O)c2c1ccc1c2OCO1)OCO3 [Bicuculline, bicuculline, reference compound]
- effect on eIPSCs ([1]; bicuculline 10 μM, Vh 0 mV): complete inhibition
